Our source for the Activity, inhibition and fold change (FC) values is ChEMBL document CHEMBL5380783, “N-Substituted l-Iminosugars for the Treatment of Sanfilippo Type B Syndrome” (J Med Chem, 2023).

Activity calls are given as the source filed them. No cut-off for these calls is given here.

The subject of series [1] is IB3-1. Kind of series: Cytotoxicity against human IB3-1 cells assessed as induction of apoptosis upto 100 uM. In kind it is toxicity, cell-based. As to conditions: ib3-1, 100 µM.
The subject of series [2] is IB3-1. Kind of series: Antiproliferative activity against human IB3-1 cells upto 100 uM. Type of series: toxicity, cell-based. As to conditions: ib3-1, 100 µM.
The subject of a further series is HaCaT. Description: Antiproliferative activity against human HaCaT cells upto 100 uM. In kind it is toxicity, cell-based.
A short description of series [3]: Antiproliferative activity against human CuFi cells upto 100 uM. In kind it is toxicity, cell-based.
The subject of a further series is SK-N-BE(2). Description: Inhibition of lysosomal defects in NAGLU-silenced human SK-NBE cell clones assessed as reduction in more concentrated lysosomal distribution in the perinuclear region of the cytoplasm at 20 uM incubated for 48 hrs by LAMP1 staining based indirect immunofluorescence assay. Type of series: functional. In outline:
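Control and NAGLU-silenced SK-NBE clones grown on coverslips with 20 μM compound for 48 h. Fixed in 3.7% formaldehyde, permeabilized with saponin/BSA buffer, stained with anti-Lamp1 or anti-HS 10E4 for 1 h, then Alexa secondaries. Confocal imaging with 63× objective. Scored as percent cells with enlarged Lamp1 structures or membrane HS, plus mean fluorescence intensity, over 50 random cells from three experiments.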

For series [4], the system named is Fibroblast. Description: Inhibition of lysosomal defects in Sanfilippo-B patient derived human fibroblast cells assessed as reduction in more concentrated lysosomal distribution in the perinuclear region of the cytoplasm at 20 uM incubated for 48 hrs by LAMP1 staining based indirect immunofluorescence assay. In kind it is functional, cell-based. In outline: (§1)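 HDFa, MPS IIIA, MPS IIIB and MPS I patient fibroblasts in DMEM, 10% FBS, grown 48 h on coverslips with 20 μM compound. Double immunostained for HS (10E4) and Lamp1 with DAPI, confocal imaging. Mean fluorescence intensity expressed relative to untreated cells (d-enantiomers: percent positive cells), 50 random cells from three experiments.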

Series [5] has as its system Fibroblast. Kind of series: Inhibition of heparan sulfate accumulation on cell membrane in Sanfilippo-A patient derived human fibroblast cells at 20 uM incubated for 48 hrs by indirect immunofluorescence staining analysis. In kind it is functional, cell-based. In outline:
as §1

The subject of series [6] is Fibroblast. Description: Inhibition of lysosomal defects in MPS-1 patient derived human fibroblast cells assessed as reduction in accumulation of enlarged LAMP1-positive lysosomal structures within the cytoplasm at 20 uM incubated for 48 hrs by LAMP1 staining based indirect immunofluorescence assay. In kind it is functional, cell-based. In outline: as §1
Series [7] relates to Fibroblast. Kind of series: Inhibition of heparan sulfate accumulation on cell membrane in MPS-1 patient derived human fibroblast cells at 40 uM incubated for 48 hrs by indirect immunofluorescence staining analysis. In kind it is functional, cell-based. In a few lines: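 MPS I patient fibroblasts grown on coverslips with 40 μM compound for 48 h. Immunostained for HS (10E4) and Lamp1 with DAPI, imaged by confocal microscopy. Mean fluorescence intensity expressed relative to untreated cells, 50 random cells from three independent experiments.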

Series [8] has as its system HeLa. Description: Inhibition of heparan sulfate accumulation on cell membrane in human HeLa cells at 20 uM incubated for 48 hrs by indirect immunofluorescence staining analysis. In kind it is functional, cell-based. In outline: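 HeLa cells grown 48 h with compound, then immunostained with anti-HS antibody 10E4 to gauge membrane HS.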
Series [9] concerns HeLa. Description: Downregulation of EXT1 protein expression in human HeLa cells at 20 uM incubated for 24 hrs by western blot analysis. Type of series: functional, cell-based.
Series [10] relates to HeLa. Description: Downregulation of EXT2 protein expression in human HeLa cells at 20 uM incubated for 24 hrs by western blot analysis. In kind it is functional, cell-based. (Immunoblotting shows a protein as a band on a membrane.)
Series [11] has as its system Alpha-N-acetylglucosaminidase (Homo sapiens), P54802 [UNDEFINED MUTATION]. Description: Stabilization of mutated NAGLU in Sanfilippo-B patient derived human fibroblast cells assessed as increase in NAGLU activity using 4-methylumbelliferyl-N-acetyl-alpha-D-glucosaminide as substrate at 20 uM cells pretreated for 2 hrs with substrate followed by compound addition by fluorescence based analysis. In kind it is cell-based. In outline: (§2)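 Pellets of 5 × 10^5 MPS IIIB or HDFa fibroblasts lysed by 10 freeze–thaw cycles and clarified at 4 °C; protein by Lowry. Lysate incubated 2 h with 2 mM 4-methylumbelliferyl-N-acetyl-α-D-glucosaminide stock in 0.2 M Na-acetate pH 4.5, compound added at 20 μM. Activity normalized to protein, expressed as nmol substrate hydrolysed per h per mg.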

Series [12] concerns the target T1, Alpha-N-acetylglucosaminidase (Homo sapiens) (UniProt P54802).
T1 sequence (whole entry): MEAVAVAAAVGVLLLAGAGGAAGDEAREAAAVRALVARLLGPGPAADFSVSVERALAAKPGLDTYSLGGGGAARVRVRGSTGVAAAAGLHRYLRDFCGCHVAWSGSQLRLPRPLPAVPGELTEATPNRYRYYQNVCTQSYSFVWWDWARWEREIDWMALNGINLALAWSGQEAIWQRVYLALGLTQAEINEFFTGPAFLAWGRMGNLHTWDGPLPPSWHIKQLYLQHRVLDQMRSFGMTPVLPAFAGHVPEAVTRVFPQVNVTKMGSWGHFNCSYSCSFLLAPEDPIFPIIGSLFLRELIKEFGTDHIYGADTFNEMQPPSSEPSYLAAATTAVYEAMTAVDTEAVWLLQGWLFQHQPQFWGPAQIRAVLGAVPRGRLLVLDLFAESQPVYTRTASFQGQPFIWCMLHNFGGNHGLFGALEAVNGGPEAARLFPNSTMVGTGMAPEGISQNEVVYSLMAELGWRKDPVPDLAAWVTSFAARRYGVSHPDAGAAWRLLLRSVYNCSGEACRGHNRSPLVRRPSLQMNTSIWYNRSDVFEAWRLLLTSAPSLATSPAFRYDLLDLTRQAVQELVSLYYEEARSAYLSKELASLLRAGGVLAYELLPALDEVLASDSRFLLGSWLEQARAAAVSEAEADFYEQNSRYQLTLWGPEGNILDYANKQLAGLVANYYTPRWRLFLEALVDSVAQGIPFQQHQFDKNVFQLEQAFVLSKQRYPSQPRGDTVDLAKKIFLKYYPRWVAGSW
Description: Inhibition of NAGLU in human HDFa cells using 4-methylumbelliferyl-N-acetyl-alpha-D-glucosaminide as substrate upto 1 mM by fluorescence based analysis. Type of series: cell-based. In a few lines: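 HDFa fibroblast lysate (freeze–thaw, Lowry protein) incubated 2 h with 4-methylumbelliferyl-N-acetyl-α-D-glucosaminide (2 mM substrate solution) in Na-acetate buffer pH 4.5, compound added to the reaction up to 1 mM. Fluorogenic hydrolysis normalized per mg protein per hour.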

The subject of series [13] is Alpha-N-acetylglucosaminidase (Homo sapiens), P54802 [UNDEFINED MUTATION]. Description: Nonactive chaperone activity against mutated NAGLU in Sanfilippo-B patient derived human fibroblast cells assessed as co-localization of NAGLU with lysosomes by measuring NAGLU/Lamp1-positive structures at 20 uM incubated for 48 hrs by indirect immunofluorescence staining based analysis. In kind it is cell-based. In a few lines: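 HDFa and MPS IIIB fibroblasts, with or without (mock) 20 μM compound, for 48 h on coverslips. Co-stained for NAGLU and Lamp1 with DAPI, confocal imaging. NAGLU–lysosome co-localization quantified as mean fluorescence relative to untreated cells, 50 random cells from three experiments.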

For series [14] the test system is unchanged. Kind of series: Stabilization of mutated NAGLU in Sanfilippo-B patient derived human fibroblast cells assessed as increase in NAGLU activity using 4-methylumbelliferyl-N-acetyl-alpha-D-glucosaminide as substrate at 20 uM cells pretreated for 2 hrs with substrate followed by compound addition by fluorescence based analysis relative to control. In kind it is cell-based. In outline:
as §2

Turning to `COCCCCCCCCCN1C[C@@H](O)[C@H](O)[C@@H](O)[C@@H]1CO.Cl`, the Activity entry (in the series on IB3-1 [1]; with IB3-1 [2]; with HaCaT; in series [3]) was “Non-Toxic” each time. Besides, the inhibition result with SK-N-BE(2), in the series with Fibroblast [4], with Fibroblast [5], in the series with Fibroblast [7] and with HeLa [8] was “Active” throughout. Further, the inhibition result (in the series on Fibroblast [6]; with HeLa [9]; in the series with HeLa [10]; in [12]) was “inactive” in each case. The result in series [11] and in series [13] was Active.

Consider `Cl.OC[C@H]1[C@H](O)[C@@H](O)[C@H](O)CN1CCCCCOCC12CC3CC(CC(C3)C1)C2`, for which the Activity result (in the series with IB3-1 [1]; in the series on IB3-1 [2]; in the series on HaCaT; in [3]) was “Non-Toxic” in each case. The inhibition entry in the series on SK-N-BE(2), with Fibroblast [4], in the series with Fibroblast [5], in the series with Fibroblast [7] and with HeLa [8] was “Active” throughout. Further, the inhibition result (in the series with Fibroblast [6]; in the series with HeLa [9]; in the series with HeLa [10]; in [12]) was “inactive” each time. Moreover, the outcome in [11] and in [13] was Active.

Turning to `CCCCN1C[C@@H](O)[C@H](O)[C@@H](O)[C@@H]1CO.Cl`, the Activity result (with IB3-1 [1]; in the series with IB3-1 [2]; in the series on HaCaT; in series [3]) was “Non-Toxic” throughout. In addition, the inhibition entry in the series on SK-N-BE(2), in the series on Fibroblast [4], with Fibroblast [5], with Fibroblast [7], in the series on HeLa [8] and with HeLa [9] was “Active” throughout. Also, in the series with HeLa [10], the inhibition result was “Active”. Also, the inhibition entry (in the series on Fibroblast [6]; in series [12]) was “inactive” throughout. In series [14], the fold change (FC) is 20. In addition, in series [13], the result was Active.

Turning to `Cl.OC[C@@H]1NC[C@@H](O)[C@H](O)[C@H]1O`, the Activity entry (with IB3-1 [1]; in the series with IB3-1 [2]; in the series with HaCaT; in series [3]) was “Non-Toxic” throughout. Moreover, the inhibition entry with SK-N-BE(2), with Fibroblast [4], in the series with Fibroblast [5], with Fibroblast [7], with HeLa [8] and with HeLa [9] was “Active” each time. For the same compound, the inhibition entry with HeLa [10] was “Active”. Further, the inhibition result (with Fibroblast [6]; in [12]) was “inactive” in each case. Also, the outcome in series [11] and in series [13] was Active.
